Measured values reported in ChEMBL document CHEMBL2331476, “A novel semisynthetic flavonoid 7-O-galloyltaxifolin upregulates heme oxygenase-1 in RAW264.7 cells via MAPK/Nrf2 pathway” (J Med Chem, 2013).
Activity calls are given as the source filed them. The calls are words filed in the database; no cut-off is given here.

Experiments:
[1] = target: T1, Nuclear factor erythroid 2-related factor 2 (Mus musculus) (UniProt Q60795); assay: Activation of Nrf2 in mouse RAW264.7 cells assessed as induction of Hmox1 mRNA expression at 50 uM after 6 hrs by real-time PCR analysis in presence of SP600125; type: cell-based
T1 sequence (whole entry): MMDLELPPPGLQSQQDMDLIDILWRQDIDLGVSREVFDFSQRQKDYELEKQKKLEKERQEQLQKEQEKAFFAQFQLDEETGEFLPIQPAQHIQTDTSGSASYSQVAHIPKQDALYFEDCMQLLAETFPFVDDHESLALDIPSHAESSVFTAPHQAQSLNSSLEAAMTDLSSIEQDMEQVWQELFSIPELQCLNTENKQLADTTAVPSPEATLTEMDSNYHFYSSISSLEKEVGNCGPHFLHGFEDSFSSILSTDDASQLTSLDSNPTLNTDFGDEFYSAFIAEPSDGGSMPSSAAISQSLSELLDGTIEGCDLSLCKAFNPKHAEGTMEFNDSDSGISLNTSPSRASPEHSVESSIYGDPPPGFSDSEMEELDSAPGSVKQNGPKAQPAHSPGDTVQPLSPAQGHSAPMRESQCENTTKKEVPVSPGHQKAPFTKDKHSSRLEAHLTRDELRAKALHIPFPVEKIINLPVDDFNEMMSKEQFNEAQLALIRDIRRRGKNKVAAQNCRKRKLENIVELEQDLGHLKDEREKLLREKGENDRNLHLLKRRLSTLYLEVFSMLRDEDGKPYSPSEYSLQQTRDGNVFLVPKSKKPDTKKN
In short: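 Pretreatment 30 min with 0.1% DMSO, 15 μM PD98059, 15 μM SB203580 or 30 μM SP600125, then 50 μM agent for 6 h in serum-free medium. Hmox1 mRNA by TaqMan qPCR normalized to Gapdh, given as percent of agent-induced expression; mean ± SD of three experiments.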

[2] = target: Mitogen-activated protein kinase 3 (Mus musculus) (UniProt Q63844); assay: Activation of ERK1 in mouse RAW264.7 cells assessed as phosphorylation at Thr202/Tyr204 at 50 uM after 30 mins by Western blotting analysis; type: cell-based
Mitogen-activated protein kinase 3 (Mus musculus), sequence (Q63844 whole entry): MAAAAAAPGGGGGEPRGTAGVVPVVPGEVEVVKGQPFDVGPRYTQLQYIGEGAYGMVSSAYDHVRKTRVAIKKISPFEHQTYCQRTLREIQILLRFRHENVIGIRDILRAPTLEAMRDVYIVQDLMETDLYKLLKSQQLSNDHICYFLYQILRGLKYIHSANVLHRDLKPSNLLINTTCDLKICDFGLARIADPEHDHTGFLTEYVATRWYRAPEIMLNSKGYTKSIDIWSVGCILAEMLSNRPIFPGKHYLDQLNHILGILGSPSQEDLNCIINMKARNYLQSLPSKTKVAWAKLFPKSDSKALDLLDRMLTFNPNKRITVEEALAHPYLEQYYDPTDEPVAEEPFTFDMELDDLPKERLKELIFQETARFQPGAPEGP
In short: (§1)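 RAW264.7 cells (passage 5-25) seeded at 1 × 10⁵ cells/cm², serum-starved overnight, then exposed in serum-free medium for 30 min to 3 h; 0.1% DMSO vehicle; 75 ng/mL EGF for 30 min as positive control. Whole-cell lysates (20 μg/lane) on 10% SDS-PAGE, blotted for phospho-ERK1 (Thr202/Tyr204), phospho-ERK2 (Thr185/Tyr187) and total ERK1/2, chemiluminescent detection.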

[3] = system: RAW264.7; assay: Drug uptake in mouse RAW264.7 cells at 50 uM after 10 mins; type: ADME, cell-based; conditions: raw264.7, 10 min
In short: (§2)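 Cells given 50 μM for up to 6 h, then scraped, washed twice in PBS and sonicated in methanol with 5% acetic acid. Supernatant analysed by UPLC on a phenyl column (water/1% acetic acid/methanol to methanol gradient, 35 °C) with negative ESI-QqTOF MS. Contents expressed as nmol per 10⁶ cells.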

[4] = target: T1, Nuclear factor erythroid 2-related factor 2 (Mus musculus); assay: Activation of Nrf2 in mouse RAW264.7 cells assessed as nuclear accumulation at 50 uM after 3 hrs by Western blotting analysis; type: cell-based
In short: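 RAW264.7 cells (passage 5−25) seeded at 1 × 10⁵ cells/cm², switched to serum-free medium after 8 h, left overnight, then treated 3 h in serum-free medium; 0.1% DMSO vehicle control. Cells were swollen in hypotonic HEPES/NP-40 buffer for the cytosolic fraction and nuclei extracted in high-salt buffer. Blots loaded 30 μg/lane, Nrf2 densitometry normalized to actin, mean of three experiments.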

[5] = target: Mitogen-activated protein kinase 1 and 3 (ERK2 and ERK1) (Mus musculus) (UniProt P63085+Q63844); assay: Activation of ERK1/2 in mouse RAW264.7 cells assessed as phosphorylation at 50 uM up to 3 hrs by Western blotting analysis; type: cell-based; in short: as §1
Mitogen-activated protein kinase 1 and 3 (ERK2 and ERK1) (Mus musculus), sequence (P63085 whole entry, looked up): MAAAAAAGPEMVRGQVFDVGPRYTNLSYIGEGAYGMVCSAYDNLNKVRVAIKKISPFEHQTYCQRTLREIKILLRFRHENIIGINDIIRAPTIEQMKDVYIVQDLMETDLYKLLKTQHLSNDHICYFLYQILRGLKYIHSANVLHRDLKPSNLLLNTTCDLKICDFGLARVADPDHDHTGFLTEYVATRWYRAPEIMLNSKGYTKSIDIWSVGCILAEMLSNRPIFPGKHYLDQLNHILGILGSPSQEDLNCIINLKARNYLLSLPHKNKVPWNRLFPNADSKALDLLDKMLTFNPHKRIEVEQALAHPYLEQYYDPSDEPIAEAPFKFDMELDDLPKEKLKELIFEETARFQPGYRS
Mitogen-activated protein kinase 1 and 3 (ERK2 and ERK1) (Mus musculus), sequence (Q63844 whole entry, looked up): as the sequence (Q63844 whole entry) above

[6] = Drug metabolism in culture medium assessed as 7-O-galloylquercetin level; type: physicochemical
In short: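 Compound incubated in culture medium without cells. Medium aliquots diluted 1:1 in methanol with 5% acetic acid, centrifuged, and analysed by phenyl-column UPLC with negative-mode ESI-QqTOF MS.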

[7] = target: T1, Nuclear factor erythroid 2-related factor 2 (Mus musculus); assay: Activation of Nrf2 in mouse RAW264.7 cells assessed as upregulation of HO1 protein expression at 50 uM after 1 hrs by Western blotting analysis relative to untreated control; type: cell-based
In short: (§3)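 HO-1 protein in whole-cell lysates (20 μg/lane) of serum-starved RAW264.7 cells after 6 h at 10-50 μM or 50 μM for 1-6 h in serum-free medium, 0.1% DMSO control. Chemiluminescent Western blot; HO-1 densitometry normalized to actin, mean of three experiments.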

[8] = target: T1, Nuclear factor erythroid 2-related factor 2 (Mus musculus); assay: Activation of Nrf2 in mouse RAW264.7 cells assessed as upregulation of Hmox1 gene expression at 10 to 50 uM after 6 hrs by real-time PCR analysis relative to GAPDH mRNA expression; type: cell-based
In short: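 RAW264.7 cells treated 6 h in serum-free medium, 0.1% DMSO control. Total RNA (2 μg) reverse transcribed; TaqMan qPCR for Hmox1 and Gapdh, 40 cycles. Relative expression by 2^−ΔΔCT, normalized to Gapdh; mean ± SD of three experiments.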

[9] = target: T1, Nuclear factor erythroid 2-related factor 2 (Mus musculus); assay: Activation of Nrf2 in mouse RAW264.7 cells assessed as nuclear accumulation at 50 uM after 1 hr by Western blotting analysis; type: cell-based
In short: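 Serum-starved RAW264.7 cells treated 30 min to 3 h (10-50 μM for 3 h, or 50 μM time course); 0.1% DMSO control, 50 μM quercetin positive control. Cytosolic fraction from hypotonic HEPES pH 7.9 buffer with 0.1% NP-40; nuclear fraction by 420 mM NaCl extraction. 30 μg/lane blotted for Nrf2 and actin; Nrf2/actin densitometry, mean of three experiments.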

[10] = target: T1, Nuclear factor erythroid 2-related factor 2 (Mus musculus); assay: Activation of Nrf2 in mouse RAW264.7 cells assessed as upregulation of HO1 protein expression at 50 uM after 1 to 6 hr by Western blotting analysis; type: cell-based; conditions: TDE = time-dependent effect; in short: as §3
[11] = system: RAW264.7; assay: Induction of ROS generation in mouse RAW264.7 cells at 10 to 50 uM after 2 hrs by flow cytometric analysis; type: functional, cell-based
In short: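 Serum-starved RAW264.7 cells treated 2 h at 10-50 μM; 100 μM TBHP for 30 min as positive control. Medium replaced, cells loaded with 10 μM carboxy-H₂DCFDA for 15 min at 37 °C. Flow cytometry (488 nm excitation, 525 nm emission, 10,000 events) gave percentage of cells with raised ROS; mean ± SD of three experiments.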

[12] = system: RAW264.7; assay: Drug uptake in mouse RAW264.7 cells measured per 10^6 cells at 50 uM after 3 hrs; type: ADME, cell-based; conditions: raw264.7, 3 h; in short: as §2
[13] = target: T1, Nuclear factor erythroid 2-related factor 2 (Mus musculus); assay: Activation of Nrf2 in mouse RAW264.7 cells assessed as upregulation of HO1 protein expression at 50 uM after 4 hrs by Western blotting analysis relative to untreated control; type: cell-based; in short: as §3

Activity [1]: 90%
Activity [2]: Active
Drug uptake [3]: 85%
Activity [4]: Active
Activity [5]: inactive
Drug metabolism [6]: Not Active
fold change (FC) [7]: 1.1
Activity [8]: Dose-dependent effect
Activity [9]: Active
Activity [10]: tde
Drug uptake [12]: 1.03 nmol
fold change (FC) [13]: 1.6
SMILES: O=C(Oc1cc(O)c2c(c1)O[C@H](c1ccc(O)c(O)c1)[C@@H](O)C2=O)c1cc(O)c(O)c(O)c1
Activity [11]: Active
